Data reported in paper PMC11951523 (Genome Biology, 2025).
Read-outs that look alike come from different tables or passages of the source.

Legend:
FnoCas12a = FnoCas12a (Francisella tularensis subsp. novicida, UniProt A0Q7Q2); type: biochemical
SauCas9 [1] = target: T1, SauCas9 (Staphylococcus aureus, UniProt J7RUA5); experiment: In vitro purified enzyme activity assay for SauCas9; type: biochemical; conditions: Sau Cas9
T1 sequence (J7RUA5 1-1053): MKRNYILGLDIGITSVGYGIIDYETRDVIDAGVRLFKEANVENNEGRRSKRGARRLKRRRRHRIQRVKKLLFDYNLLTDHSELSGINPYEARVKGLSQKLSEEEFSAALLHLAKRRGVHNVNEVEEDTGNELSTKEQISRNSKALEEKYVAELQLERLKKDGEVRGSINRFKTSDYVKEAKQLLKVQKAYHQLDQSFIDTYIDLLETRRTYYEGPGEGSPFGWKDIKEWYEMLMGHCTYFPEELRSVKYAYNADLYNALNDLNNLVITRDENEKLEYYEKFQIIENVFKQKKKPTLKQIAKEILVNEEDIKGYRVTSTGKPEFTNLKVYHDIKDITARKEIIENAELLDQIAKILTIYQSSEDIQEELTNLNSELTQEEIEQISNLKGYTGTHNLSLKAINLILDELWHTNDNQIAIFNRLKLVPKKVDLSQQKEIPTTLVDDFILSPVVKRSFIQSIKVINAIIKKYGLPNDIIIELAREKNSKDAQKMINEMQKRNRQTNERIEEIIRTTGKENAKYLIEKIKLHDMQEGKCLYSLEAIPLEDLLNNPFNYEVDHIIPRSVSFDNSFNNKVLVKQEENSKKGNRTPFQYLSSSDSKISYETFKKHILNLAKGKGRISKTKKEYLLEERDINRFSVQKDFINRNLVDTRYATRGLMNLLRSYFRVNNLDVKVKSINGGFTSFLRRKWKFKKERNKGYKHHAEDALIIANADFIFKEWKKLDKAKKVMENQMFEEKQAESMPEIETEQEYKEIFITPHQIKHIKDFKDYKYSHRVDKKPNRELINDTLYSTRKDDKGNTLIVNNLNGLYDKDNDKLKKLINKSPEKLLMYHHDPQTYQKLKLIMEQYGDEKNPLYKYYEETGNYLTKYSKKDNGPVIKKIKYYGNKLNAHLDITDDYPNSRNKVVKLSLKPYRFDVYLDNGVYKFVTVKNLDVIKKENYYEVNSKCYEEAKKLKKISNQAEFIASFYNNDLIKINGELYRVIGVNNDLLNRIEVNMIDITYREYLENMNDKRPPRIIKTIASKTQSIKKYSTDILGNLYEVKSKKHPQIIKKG

LbaCas12a = LbaCas12a activity assay; type: biochemical, Lachnospiraceae bacterium; conditions: for effect on the activity of LbaCas12a: complete inhibition refers to 50 μM or above
SpyCas9 [2] = target: T2, SpyCas9 (Streptococcus pyogenes serotype M1, UniProt Q99ZW2); experiment: biochemical; conditions: Spy Cas9
SpyCas9 [3] = target: T2, SpyCas9; experiment: Surface plasmon resonance assay; type: binding
Summary of the method: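 His-tagged SpyCas9, Ni–NTA purified and imidazole-eluted, amine-coupled to a CM5 chip at 100 μg/ml. Test compounds were diluted in 1× PBST to a series of concentrations and injected at 30 μl/min, with 120 s association and 120 s dissociation. Equilibrium KD was fitted from the response curves.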

[4] = tested on: EcoRI or KpnI endonuclease; experiment: EcoRI or KpnI endonuclease activity assay with 2.5 kb linear DNA; type: biochemical
SpyCas9 [5] = conditions: read-out: IC50 in the in vitro DNA cleavage assay; cited from earlier work
BE4 base editor = BE4 base editor (Streptococcus pyogenes, UniProt Q99ZW2, D10A); experiment: BE4-mediated base editing of EMX1 in HEK293FT cells, EditR analysis; type: cell-based; conditions: read-out: IC50, cell-based assay; BE4 base editing efficiency for EMX1 loci, HEK293FT cells
SpyCas9 [6] = target: T2, SpyCas9; experiment: Two-plasmid-based bacterial survival assay; type: cell-based; conditions: read-out: IC50, bacteria-based assay, Spy Cas9, bacterial survival assay using pCas and pTarget-sgSSEA plasmids, E. coli MG1655
Summary of the method: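 E. coli MG1655 competent cells carrying pCas (SpyCas9) electroporated with pTarget-sgSSEA, or the pT-sgControl plasmid as reference. Test compound added to the electroporated bacteria for 1.5 h at 32 °C, then plated on LB with kanamycin and spectinomycin and incubated overnight. Colonies counted and expressed as a percentage of the compound-treated sgControl strain at the same concentration (100%).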

[7] = tested on: SpyCas9-mediated genome editing of PCSK9; experiment: SpyCas9-mediated anti-PCSK9 mouse model by hydrodynamic injection; type: in vivo, BALB/c mice
Summary of the method: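 On days 1, 4 and 7, 90 μg PX459-SpyCas9-sgPCSK9 or -sgControl in 2 ml saline was injected hydrodynamically into the tail vein over 5–8 s. Orbital blood (~100 μl) was taken days 2, 5 and 8, and heparin plasma (20 μl) was assayed by PCSK9 ELISA.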

SpyCas9 [8] = target: T2, SpyCas9; experiment: GFP-disruption assay in HEK293FT cells; type: cell-based; conditions: read-out: IC50, cell-based assay; Spy Cas9; GFP-disruption assay, PX459-SpyCas9 and pGL3-sgGFP plasmids, HEK293FT cells
E. coli MG1655 = experiment: Toxicity to bacteria in the two-plasmid-based bacterial survival assay; type: cell-based; conditions: MG1655, bacterial survival assay
Summary of the method: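 MG1655 pCas-competent cells were electroporated with pT-sgControl. Test compound was added to 700 μl LB immediately afterwards and incubated 1.5 h at 32 °C, then plated on LB agar with kanamycin and spectinomycin (100 μg/ml each). Colonies were counted after overnight incubation; biological replicates n = 3.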

[9] = in humans; cited from earlier work
SpyCas9 [10] = target: T2, SpyCas9; type: cell-based; conditions: read-out: IC50, cell-based assay; Spy Cas9; TIDE analysis, editing efficiency for COSMC or EMX1 loci in HEK293FT cells
Summary of the method: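 HEK293FT cells, ~2 × 10^5 per well, were seeded 1 day before transfection (Lipofectamine 3000) with 1 μg PX459-SpyCas9-sgCOSMC, -sgEMX1 or -sgControl. Test compound was added 0 or 6 h post-transfection, and cells were kept 24 h at 37 °C, then selected with 2.5 μg/ml puromycin for 36–48 h. Target loci were PCR-amplified, Sanger-sequenced and scored by TIDE.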

SauCas9 [11] = target: T1, SauCas9; experiment: SauCas9-mediated genome editing of COSMC in HEK293FT cells, TIDE analysis; type: cell-based; conditions: read-out: IC50, cell-based assay; Sau Cas9; TIDE analysis, editing efficiency for COSMC in HEK293FT cells
Summary of the method: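 HEK293FT wt cells were co-transfected (Lipofectamine 3000) with 1 μg miniCMV-SaCas9 and 1 μg pGL3 carrying sgCOSMC-Sau or sgControl. Test compound was added right after transfection for 24 h, followed by 2.5 μg/ml puromycin selection. The COSMC locus was PCR-amplified (40 cycles), Sanger-sequenced, and editing efficiency was obtained by TIDE analysis.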

[12] = read-out: IC50, in vitro purified enzyme assay, linear substrates (87 bp oligonucleotide)
[13] = read-out: IC50, in vitro purified enzyme assay, supercoil (circular) plasmid substrate

CCCCC(CC)COC(=O)CC(C(=O)OCC(CC)CCCC)S(=O)(=O)O (stereo not shown) [Docusate]
effect on the activity of FnoCas12a (FnoCas12a): completely inhibit
selectivity of inhibition between SpyCas9 (Type II-A) and FnoCas12a (Type V) (FnoCas12a): less than 5 folds
IC50 (SauCas9 [1]; IC50, in vitro purified enzyme assay, linear substrates (87 bp oligonucleotide)): 12.5 to 25 µM
IC50 (SauCas9 [1]; IC50, in vitro purified enzyme assay, supercoil (circular) plasmid substrate): 25 to 50 µM
selectivity of inhibition between SpyCas9 (Type II-A) and LbaCas12a (Type V) (LbaCas12a): less than 5 folds
effect on the activity of LbaCas12a (LbaCas12a): completely inhibit
IC50 (SpyCas9 [2]; IC50, in vitro purified enzyme assay, linear substrates (87 bp oligonucleotide or 2.5 kb linear DNA)): 20 to 50 µM
IC50 (SpyCas9 [2]; IC50, in vitro purified enzyme assay, supercoil (circular) plasmid substrate pcDNA3.1/CT-GFP): 10 to 20 µM
Kd (SpyCas9 [3]): 12.8 to 56.4 µM
selectivity for Cas9 over other endonucleases EcoRI and KpnI [4]: ~ 5 folds

Cc1ccc(S(=O)(=O)N2CC[C@@H]3[C@H](CO)Nc4ccc(-c5ccccc5F)cc4[C@@H]32)cc1 [BRD0539]
IC50 (SauCas9 [1]; [12]): 10 to 20 µM
IC50 (SauCas9 [1]; [13]): ~50 µM
IC50 (SpyCas9 [5]): 22 µM

CN[C@H]1C(=O)N[C@@H]2Cc3ccc(cc3)Oc3cc4cc(c3O[C@@H]3O[C@H](C(=O)O)[C@@H](O)[C@H](O)[C@H]3NC(=O)CCCCCCCCC(C)C)Oc3ccc(cc3Cl)[C@@H](O)[C@@H]3NC(=O)[C@H](NC(=O)[C@@H]4NC(=O)[C@@H](NC2=O)c2cc(cc(O)c2Cl)Oc2cc1ccc2O)c1ccc(O)c(c1)-c1c(O[C@H]2O[C@H](CO)[C@@H](O)[C@H](O)[C@@H]2O)cc(O)cc1[C@@H](C(=O)NCCCN(C)C)NC3=O [Dalbavancin]
effect on the activity of FnoCas12a (FnoCas12a): inactive to or weakly inhibited
IC50 (BE4 base editor): 10 to 20 µM
IC50 (SpyCas9 [6]): 12.5 to 25 µM
IC50 (SpyCas9 [6]; listed as dalbavancin): ~12.5 µM
IC50 (SauCas9 [1]; [12]): ~25 µM
IC50 (SauCas9 [1]; [13]): 12.5 to 25 µM
effect on the basal level of PCSK9 in vehicle-treated (sgControl) mice ([7]; 160 mg/kg): did not interfere
preventive effect on loss of plasma PCSK9 ([7]; high doses of 80 or 160 mg/kg, 2nd or 3rd treatment cycle): strong preventive effects
IC50 (SpyCas9 [8]): ~10 µM
toxicity to E. coli (E. coli MG1655): did not appear to be much toxic
elimination half-time (t1/2 value) [9]: ~ 1 week
site of metabolism / elimination [9]: largely eliminated in the kidney
effect on the activity of LbaCas12a (LbaCas12a): inactive to or weakly inhibited
IC50 (SpyCas9 [2]; read-out: IC50, in vitro purified enzyme assay, linear substrates (87 bp oligonucleotide or 2.5 kb linear DNA)): ~5 µM
IC50 (SpyCas9 [2]; read-out: IC50, in vitro purified enzyme assay, supercoil (circular) plasmid substrate pcDNA3.1/CT-GFP): 10 to 20 µM
IC50 (SpyCas9 [10]): ~10 µM
IC50 (SauCas9 [11]): ~10 µM
selectivity for Cas9 over other endonucleases EcoRI and KpnI [4]: more than 10 folds
